Reference: ChEMBL document CHEMBL3112537, “A novel series of 6-substituted 3-(pyrrolidin-1-ylmethyl)chromen-2-ones as selective monoamine oxidase (MAO) A inhibitors” (Eur J Med Chem, 2014)

How the values were obtained:
[1] = test system: Rattus norvegicus; assay: In vivo inhibition of MAO-A in Sprague-Dawley rat assessed as 3,4-dihydroxyphenylacetic acid level in brain striatum at 86 umol/kg, sc after 1 hr by HPLC/EC analysis relative to control; format: functional; set-up: scale not given: the % may be the effect or the level left
Summary of the method: (§1)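 Freely moving rats dosed subcutaneously and sacrificed 1 h later. Striatal DOPAC, 3-MT and 5-HIAA were measured post mortem and expressed as % of saline control (n = 4). Significance was by Student's t-test, P < 0.05.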

[2] = molecular target: T1, Amine oxidase [flavin-containing] B (Homo sapiens, UniProt P27338); assay: Inhibition of human recombinant MAO-B assessed as kynuramine oxidation to 4-hydroxyquinoline after 40 mins by LC-MS/MS analysis
T1 sequence (P27338 whole entry): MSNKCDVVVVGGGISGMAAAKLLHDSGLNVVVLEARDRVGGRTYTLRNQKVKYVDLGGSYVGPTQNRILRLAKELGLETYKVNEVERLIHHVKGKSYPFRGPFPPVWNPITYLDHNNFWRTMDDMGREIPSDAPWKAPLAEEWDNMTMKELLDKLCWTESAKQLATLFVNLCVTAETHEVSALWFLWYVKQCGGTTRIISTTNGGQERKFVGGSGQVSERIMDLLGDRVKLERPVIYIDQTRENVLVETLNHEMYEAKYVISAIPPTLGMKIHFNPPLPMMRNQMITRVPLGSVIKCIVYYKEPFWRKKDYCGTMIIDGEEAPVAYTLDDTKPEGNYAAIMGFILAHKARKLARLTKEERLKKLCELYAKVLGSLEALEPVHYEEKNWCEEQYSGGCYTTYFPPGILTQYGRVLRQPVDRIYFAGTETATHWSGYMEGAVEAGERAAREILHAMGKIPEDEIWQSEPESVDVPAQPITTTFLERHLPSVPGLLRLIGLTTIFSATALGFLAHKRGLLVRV
Summary of the method: (§2)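 Human MAO A and MAO B inhibition using kynuramine as a mixed substrate for both isoforms. IC50 is given as the mean ± SE of duplicate determinations.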

[3] = Metabolic stability in rat liver microsomes assessed as compound remaining at 5 uM after 60 mins by LC-MS/MS analysis; format: ADME; settings: read-out: Stability
Summary of the method: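 Incubation with rat liver microsomes, read as % of compound remaining after 60 min.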

[4] = test system: Rattus norvegicus; assay: In vivo inhibition of MAO-A in Sprague-Dawley rat assessed as 5-hydroxyindoleacetic acid in brain striatum at 86 umol/kg, sc after 1 hr by HPLC/EC analysis relative to control; format: functional; set-up: scale not given: the % may be the effect or the level left; summary of the method: as §1
[5] = test system: Rattus norvegicus; assay: In vivo inhibition of MAO-A in Sprague-Dawley rat assessed as 3-methoxytyramine level in brain striatum at 86 umol/kg, sc after 1 hr by HPLC/EC analysis relative to control; format: functional; set-up: scale not given: the % may be the effect or the level left; summary of the method: as §1
[6] = molecular target: D(2) dopamine receptor (Homo sapiens, UniProt P14416); assay: Antagonist activity at dopamine D2 receptor (unknown origin) expressed in HEK cells co-expressing Gqi5 assessed as inhibition of dopamine-induced effect by FLIPR assay; format: cell-based, HEK293
[7] = molecular target: T2, Amine oxidase [flavin-containing] A (Homo sapiens, UniProt P21397); assay: Inhibition of human recombinant MAO-A assessed as kynuramine oxidation to 4-hydroxyquinoline after 40 mins by LC-MS/MS analysis; summary of the method: as §2
T2 sequence (P21397 whole entry): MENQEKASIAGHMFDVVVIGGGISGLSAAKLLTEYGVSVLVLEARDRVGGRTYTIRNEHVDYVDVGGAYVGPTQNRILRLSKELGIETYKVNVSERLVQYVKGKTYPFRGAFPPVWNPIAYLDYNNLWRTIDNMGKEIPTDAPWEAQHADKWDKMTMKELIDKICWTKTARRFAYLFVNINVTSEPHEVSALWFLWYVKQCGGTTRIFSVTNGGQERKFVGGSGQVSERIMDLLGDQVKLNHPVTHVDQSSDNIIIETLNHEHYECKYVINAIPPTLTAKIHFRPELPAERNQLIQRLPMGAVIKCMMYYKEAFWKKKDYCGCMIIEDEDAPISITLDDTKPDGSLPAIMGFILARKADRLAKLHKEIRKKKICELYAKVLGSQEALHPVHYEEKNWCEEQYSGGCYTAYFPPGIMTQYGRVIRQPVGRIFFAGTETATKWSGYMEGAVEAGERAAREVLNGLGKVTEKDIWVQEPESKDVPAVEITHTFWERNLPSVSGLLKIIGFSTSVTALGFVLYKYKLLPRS

[8] = molecular target: T2, Amine oxidase [flavin-containing] A; assay: Inhibition of MAO-A (unknown origin)
[9] = molecular target: T1, Amine oxidase [flavin-containing] B; assay: Inhibition of MAO-B (unknown origin)

D(2) dopamine receptor, sequence (P14416 whole entry): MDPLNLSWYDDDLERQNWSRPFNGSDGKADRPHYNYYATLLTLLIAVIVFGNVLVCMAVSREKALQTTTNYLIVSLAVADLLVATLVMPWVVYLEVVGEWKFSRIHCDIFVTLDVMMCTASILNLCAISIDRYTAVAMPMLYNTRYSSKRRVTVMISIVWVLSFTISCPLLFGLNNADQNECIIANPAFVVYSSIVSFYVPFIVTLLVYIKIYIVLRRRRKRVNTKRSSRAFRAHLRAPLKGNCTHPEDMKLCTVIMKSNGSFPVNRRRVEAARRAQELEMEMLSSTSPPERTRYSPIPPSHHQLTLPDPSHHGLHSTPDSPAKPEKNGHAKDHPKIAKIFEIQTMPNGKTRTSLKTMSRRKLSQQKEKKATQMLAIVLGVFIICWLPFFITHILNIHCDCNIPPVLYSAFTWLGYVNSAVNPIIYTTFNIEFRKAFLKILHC

IC50 [2] [µM]	remaining at 1 h, 5 µM [3] [%]	IC50 [6] [µM]	IC50 [7] [µM]	IC50 [8] [µM]	IC50 [9] [µM]	SMILES	Activity [1] [%]	Activity [4] [%]	Activity [5] [%]
> 100	80	16.3	3.77	–	–	Nc1ccc2oc(=O)c(CN3CCCC3)cc2c1	45	72	170
–	–	–	–	0.0676	0.0195	O=C(O)c1cc2cc([N+](=O)[O-])ccc2oc1=O	–	–	–
